Bioassay records: PubChem, several laboratories
Only some compounds are listed: those with a hit (about 2.5% of all), similar ones and a draw of the others.
NadD block: inhibitors of S. aureus NadD, primary screen, biochemical, colorimetric, uHTS; 360,000 tested, 0.78% active; inhibition, % at 20 µM; Nicotinate-nucleotide adenylyltransferase NadD (Staphylococcus aureus N315); AID 602399, 2012; purified NadD enzyme, colorimetric absorbance read-out; in the data active = inhibition above about 26%
Beta2AR agonist: beta2AR agonists driving receptor internalization, primary screen, cell-based, FAP fluorogen, flow cytometry; Beta-2 adrenergic receptor (Homo sapiens), P07550; AID 504454, 2011; 340,000 tested, 0.43% active; response, % (test concentration not listed); Am2.2-beta2AR cells;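 active = response above a set limit, near 3 SD of response in nonfluorescent compounds, cut at about 42% in these data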
Target sequence (P07550 whole entry, looked up): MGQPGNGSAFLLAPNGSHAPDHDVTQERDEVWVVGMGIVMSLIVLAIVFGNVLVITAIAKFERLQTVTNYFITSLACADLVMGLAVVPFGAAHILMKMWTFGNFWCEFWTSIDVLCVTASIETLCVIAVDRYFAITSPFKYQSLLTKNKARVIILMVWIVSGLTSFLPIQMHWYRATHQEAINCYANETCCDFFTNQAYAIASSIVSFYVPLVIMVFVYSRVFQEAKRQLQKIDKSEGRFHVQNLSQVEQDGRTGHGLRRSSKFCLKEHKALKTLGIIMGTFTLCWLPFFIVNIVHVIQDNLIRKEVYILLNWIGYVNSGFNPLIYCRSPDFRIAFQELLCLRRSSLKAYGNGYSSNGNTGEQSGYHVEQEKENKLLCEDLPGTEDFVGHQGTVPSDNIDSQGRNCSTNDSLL
SENP1 inh: human SENP1 catalytic domain inhibitors, primary screen, biochemical, FRET, uHTS | recombinant SENP1 catalytic domain, CyPet-SUMO1-YPet FRET cleavage | AID 624204, 2012 | inhibition, % at 10 µM | 360,000 tested, 0.21% active | Sentrin-specific protease 1 (Homo sapiens), Q9P0U3;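 active = inhibition at least 30% at 10 µM, raw YFP signal under a set limit, fluorescence ratio 0.5 to 1.5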
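Test system: human SENP1 catalytic domain; medium: Tris pH 8 buffer plus EDTA, NaCl, BME, BSA, NP40, catalase; incubation: 50 min reaction at room temperature; technique: FRET, CFP and YFP emission; controls: no-enzyme low control and enzyme-plus-DMSO high control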
GRK2 aptamer HTS: compounds blocking aptamer binding on GRK2 – biochemical, human GRK2, bead flow cytometry, HTS, primary screen; FAM-aptamer displacement from GRK2; inhibition of aptamer binding, % at 10 µM; 330,000 tested, 0.59% active; AID 488847, 2010;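 active = inhibition of aptamer binding above 40%, roughly 3 SD of noise, on plates passing a quality check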;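 also: median bead fluorescence of bound FAM aptamer so fluorescent compounds give negative values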
ABHD5-PLIN5 inh: ABHD5-PLIN5 interaction inhibitors, primary screen, cell lysate, split luciferase complementation, luminescence. Split G. princeps luciferase complementation, 4 h. inhibition, % at 4 µM. 360,000 tested, 0.78% active;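 active = inhibition above the mean inhibition across every tested compound plus 3 SD, cut at about 22% in these data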
ABHD5-PLIN5 conf: ABHD5-PLIN5 interaction inhibitors, confirmation, biochemical, luminescence | shares compounds with ABHD5-PLIN5 inh | inhibition, % at 4 µM | 2,200 tested, 67% active | AID 651612, 2012; in the data active = inhibition above about 23%
HNF4 split-luc: HNF4 dimerization inhibitors, counter-screen for ABHD5-PLIN5 interaction inhibitor project, biochemical, split-luciferase complementation, luminescence; inhibition, % at 4 µM; 2,200 tested, 77% active; shares compounds with ABHD5-PLIN5 inh;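 active = mean inhibition across replicate wells exceeding the computed hit threshold, cut at about 13% in these data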;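 also: light from luciferase halves that rejoin when HNF4 fusion proteins dimerize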
Hits are given with their value; 0 = inactive; - = not tested or not shown.

SMILES	NadD block	Beta2AR agonist	SENP1 inh	GRK2 aptamer HTS	ABHD5-PLIN5 inh	ABHD5-PLIN5 conf	HNF4 split-luc
CCOC(=O)C1CCCN(C(=O)CCCn2nnnc2CN2CCOCC2)C1 (stereo not drawn)	0	0	0	-	0	-	-
Cc1ccc(-c2cc(C(=O)Nc3ccccc3C(N)=O)c3ccccc3n2)o1	0	0	0	0	43	28	28
CCOc1ccc(C(c2c(O)nc(SC)[nH]c2=O)c2c(O)nc(SC)[nH]c2=O)cc1	0	0	0	0	34.5	83.4	76.9
CCN(CC)S(=O)(=O)c1ccc(N2CCCC2)c(NC(=O)C2CSC3(C)CCC(=O)N23)c1 (stereo not drawn)	0	0	0	0	0	-	-
Nc1sccc1C(=O)NCc1ccccc1	-	-	0	-	35.9	0	49.0
CCOC(=O)C1=C(COC(=O)CCNS(=O)(=O)c2ccc(NC(C)=O)cc2)NC(=O)NC1C (stereo not drawn)	0	0	0	0	0	-	-
CCN(CC)c1ccc(C(=C2C=CC(=[N+](CC)CC)C=C2)c2ccccc2)cc1	0	59.3	0	-	97.8	102.5	109.4
COc1ccccc1C(=O)NCCC(=O)N1CCCCC1	0	0	0	0	0	-	-
CC1=C([N+](=O)[O-])C(c2ccc(Cl)cc2)NC(=O)N1C (stereo not drawn)	0	0	0	0	0	-	-
COC(C/C=C/C(=O)[C@H](C)OCc1ccccc1)OC	0	0	0	-	30.4	55.5	54.9
O=c1c(Br)ccc(Br)cc1Br	0	70.0	0	-	83.9	101.3	110.8
CCCCCCCCN1[C@@H](CC(=O)O)c2cc(C(F)(F)F)ccc2S1(=O)=O	0	0	0	0	30	33	16
CN(c1ccccc1)S(=O)(=O)c1cccc(C(=O)NCC(=O)Nc2ccc(F)c(F)c2F)c1	0	0	0	0	0	-	-
O=C(COC(=O)c1cccc(N2C(=O)C3CC=CCC3C2=O)c1)c1ccccc1 (stereo not drawn)	0	0	0	0	0	-	-
Cc1ccc(C(=O)/C=C/c2cc(Br)cc(Br)c2O)o1	0	0	0	0	30	59	25
CC(=O)c1cc(NC(=O)c2ccccc2)c(=O)oc1C	0	0	0	0	0	-	-
CN(C)S(=O)(=O)c1cccc(NC(=O)COC(=O)/C=C/c2ccco2)c1	0	0	0	0	24.9	0	27.3
COc1ccc(NC(=O)c2ccc(=O)[nH]c2)cc1S(=O)(=O)N1CCOCC1	0	0	0	-	0	-	-
COc1ccccc1C(=O)COC(=O)Cn1nc(C)c([N+](=O)[O-])c1C	0	0	0	0	0	-	-
C#CCN(C[C@@H]1[C@@H](OC(=O)Nc2cccs2)[C@@H](OC(=O)Nc2cccs2)Cn2c(=O)ccc(=O)n21)S(=O)(=O)c1ccc(C)cc1	0	-	0	-	61	87	50
CC1(C)CC(=O)C(C(C2=C(O)CC(C)(C)CC2=O)c2cccs2)C(=O)C1 (stereo not drawn)	0	68	0	0	41	64	69
CN(C)CCCN(C(=O)c1ccc(S(=O)(=O)N(C)Cc2ccccc2)cc1)c1nc2cc3c(cc2s1)OCO3	0	0	0	0	24	0	0
O=C(NCCc1ccccc1)C(c1ccccc1F)N(C(=O)c1csnn1)C1CC1 (stereo not drawn)	0	0	0	0	0	-	-
CCN(CC(=O)Nc1ccc(NC(C)=O)cc1)C(=O)c1ccc(C(=O)c2ccccc2)cc1	0	0	0	0	0	-	-
CN1CCN(C(=S)c2cn(Cc3ccc(Br)cc3)c3ccccc23)CC1	0	0	0	0	28	0	0
